{"source": "ChEMBL document CHEMBL1671657", "about": "“MurF inhibitors with antibacterial activity: effect on muropeptide levels” (Antimicrob Agents Chemother, 2009)", "key": {"Staphylococcus aureus [1]": {"system": "Staphylococcus aureus", "experiment": "Inhibition of Staphylococcus aureus ATCC 29213 MurF assessed as UDP-MurNAc-tripeptide substrate level at 2 times MIC by HPLC (reference value: 1 mAU)", "procedure,_shortened": "(§1)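 After 30 min, muropeptides were extracted and quantified by HPLC peak area, normalized to the control. The HPLC detection limit was 12 mAU. Results are representative of two independent experiments.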"}, "Staphylococcus aureus [2]": {"system": "Staphylococcus aureus", "experiment": "Antimicrobial activity against methicillin-resistant Staphylococcus aureus OC2878 by broth microdilution method", "assay_type": "functional", "procedure,_shortened": "(§2)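 CLSI broth microdilution MIC; strains from the sponsor's in-house collection.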"}, "Staphylococcus aureus [3]": {"system": "Staphylococcus aureus", "experiment": "Antimicrobial activity against Staphylococcus aureus OC4172 by broth microdilution method", "assay_type": "functional", "procedure,_shortened": "(§3)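 MICs by CLSI broth microdilution. Where polymyxin B nonapeptide was included, it was present at 2 μg/ml alongside the test compound.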"}, "Escherichia coli [4]": {"system": "Escherichia coli", "experiment": "Inhibition of LPS-deficient Escherichia coli OC2530 MurF assessed as UDP-MurNAc-tripeptide substrate level at 2 times MIC by HPLC (reference value: 1 mAU)"}, "Escherichia coli [5]": {"system": "Escherichia coli", "experiment": "Antimicrobial activity against Escherichia coli ATCC 25922 by broth microdilution method", "assay_type": "functional", "procedure,_shortened": "as §3"}, "Enterococcus faecalis": {"system": "Enterococcus faecalis", "experiment": "Antimicrobial activity against Enterococcus faecalis ATCC 29212 by broth microdilution method", "assay_type": "functional", "procedure,_shortened": "as §3"}, "Escherichia coli [6]": {"system": "Escherichia coli", "experiment": "Inhibition of LPS-deficient Escherichia coli OC2530 MurF harboring pASK plasmid assessed as UDP-MurNAc-tripeptide substrate level at 2 times MIC by HPLC (reference value: 63 +/- 4 mAU)", "procedure,_shortened": "(§4)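 Compound added at 2× MIC from 500× stock (DMSO control). After 30 min, muropeptides extracted and quantified by HPLC peak area (mAU); representative of two independent experiments.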"}, "Escherichia coli [7]": {"system": "Escherichia coli", "experiment": "Antimicrobial activity against LPS-deffective Escherichia coli OC2530 by broth microdilution method", "assay_type": "functional", "procedure,_shortened": "as §3"}, "Escherichia coli [8]": {"system": "Escherichia coli", "experiment": "Antimicrobial activity against LPS-deffective Escherichia coli OC2530 assessed as cell aggregation at 0.5 times MIC by light microscopy relative to untreated control", "assay_type": "functional, organism-based", "procedure,_shortened": "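Cells were fixed on a glass slide under a coverslip and viewed by light microscopy at ×100/×1.25 oil immersion. Representative images were taken.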"}, "Escherichia coli [9]": {"system": "Escherichia coli", "experiment": "Antimicrobial activity against Escherichia coli OC2605 by broth microdilution method", "assay_type": "functional", "procedure,_shortened": "as §2"}, "Staphylococcus aureus [10]": {"system": "Staphylococcus aureus", "experiment": "Antimicrobial activity against methicillin-resistant Staphylococcus aureus OC3726 by broth microdilution method", "assay_type": "functional", "procedure,_shortened": "as §2"}, "Escherichia coli [11]": {"system": "Escherichia coli", "experiment": "Bactericidal activity against LPS-deffective Escherichia coli OC2530 at 2 times MIC by CFU quantitation"}, "Escherichia coli [12]": {"system": "Escherichia coli", "experiment": "Antimicrobial activity against LPS-deffective Escherichia coli OC2530 harboring pASK plasmid by broth microdilution method in presence of chloramphenicol", "assay_type": "functional", "procedure,_shortened": "(§5)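 CLSI broth microdilution MIC for OC2530 carrying plasmid (empty pASK or pMurF). Medium contained chloramphenicol 3 μg/ml to keep the plasmid and AHT 100 ng/ml to induce MurF expression.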"}, "Staphylococcus aureus [13]": {"system": "Staphylococcus aureus", "experiment": "Antimicrobial activity against Staphylococcus aureus ATCC 29213 by broth microdilution method", "assay_type": "functional", "procedure,_shortened": "as §3"}, "Staphylococcus aureus [14]": {"system": "Staphylococcus aureus", "experiment": "Bacteriostatic activity against Staphylococcus aureus ATCC 29213 at 2 times MIC", "assay_type": "functional, organism-based"}, "Escherichia coli [15]": {"system": "Escherichia coli", "experiment": "Inhibition of LPS-deficient Escherichia coli OC2530 MurF assessed as UDP-MurNAc-pentapeptide product level at 2 times MIC by HPLC (reference value: 1 mAU)"}, "Escherichia coli [16]": {"system": "Escherichia coli", "experiment": "Antimicrobial activity against Escherichia coli OC9040 by broth microdilution method", "assay_type": "functional", "procedure,_shortened": "as §3"}, "Enterococcus faecium": {"system": "Enterococcus faecium", "experiment": "Antimicrobial activity against Enterococcus faecium OC3312 by broth microdilution method", "assay_type": "functional", "procedure,_shortened": "as §3"}, "Escherichia coli [17]": {"system": "Escherichia coli", "experiment": "Antimicrobial activity against LPS-deffective Escherichia coli OC2530 harboring pMurF plasmid by broth microdilution method in presence of chloramphenicol", "assay_type": "functional", "procedure,_shortened": "as §5"}, "Escherichia coli [18]": {"system": "Escherichia coli", "experiment": "Inhibition of LPS-deficient Escherichia coli OC2530 MurF harboring pMurF plasmid assessed as UDP-MurNAc-tripeptide substrate level at 2 times MIC by HPLC (reference value: 220 +/- 65 mAU)", "procedure,_shortened": "as §4"}, "Staphylococcus aureus [19]": {"system": "Staphylococcus aureus", "experiment": "Inhibition of Staphylococcus aureus ATCC 29213 MurF assessed as UDP-MurNAc-pentapeptide product level at 2 times MIC by HPLC (reference value: 1 mAU)", "procedure,_shortened": "as §1"}, "Escherichia coli [20]": {"system": "Escherichia coli", "experiment": "Inhibition of LPS-deficient Escherichia coli OC2530 MurF harboring pASK plasmid assessed as UDP-MurNAc-pentapeptide product level at 2 times MIC by HPLC (Rvb =880 +/- 17 mAU)", "procedure,_shortened": "as §4"}, "Escherichia coli [21]": {"system": "Escherichia coli", "experiment": "Inhibition of LPS-deficient Escherichia coli OC2530 MurF harboring pMurF plasmid assessed as UDP-MurNAc-pentapeptide product level at 2 times MIC by HPLC (reference value: 2674 +/- 696 mAU)", "procedure,_shortened": "as §4"}}, "note": "Calls of active or inactive are those of the source. The calls are words filed in the database; no cut-off is given here.", "data": [{"smiles": "N[C@@H]1CONC1=O", "note": "[CYCLOSERINE]", "values": [{"measurement": "Activity (fold of control)", "setting": "Staphylococcus aureus [1]", "result": "> 100"}, {"measurement": "MIC", "setting": "Staphylococcus aureus [2]", "result": 64, "unit": "µg/mL"}, {"measurement": "MIC", "setting": "Staphylococcus aureus [3]", "result": 32, "unit": "µg/mL"}, {"measurement": "Activity (fold of control)", "setting": "Escherichia coli [4]", "result": 30}, {"measurement": "MIC", "setting": "Escherichia coli [5]", "result": 32, "unit": "µg/mL"}, {"measurement": "MIC", "setting": "Enterococcus faecalis", "result": 128, "unit": "µg/mL"}, {"measurement": "Activity", "setting": "Escherichia coli [6]", "result": 2260, "unit": "mAU"}, {"measurement": "MIC", "setting": "Escherichia coli [7]", "result": 64, "unit": "µg/mL"}, {"measurement": "Activity", "setting": "Escherichia coli [8]", "result": "Active"}, {"measurement": "MIC", "setting": "Escherichia coli [9]", "result": 16, "unit": "µg/mL"}, {"measurement": "MIC", "setting": "Staphylococcus aureus [10]", "result": 32, "unit": "µg/mL"}, {"measurement": "Activity", "setting": "Escherichia coli [11]", "result": "Active"}, {"measurement": "MIC", "setting": "Escherichia coli [12]", "result": 64, "unit": "µg/mL"}, {"measurement": "MIC", "setting": "Staphylococcus aureus [13]", "result": 32, "unit": "µg/mL"}, {"measurement": "Activity", "setting": "Staphylococcus aureus [14]", "result": "Active"}, {"measurement": "Activity (fold of control)", "setting": "Escherichia coli [15]", "result": 0.12}, {"measurement": "MIC", "setting": "Escherichia coli [16]", "result": 32, "unit": "µg/mL"}, {"measurement": "MIC", "setting": "Enterococcus faecium", "result": 64, "unit": "µg/mL"}, {"measurement": "MIC", "setting": "Escherichia coli [17]", "result": 64, "unit": "µg/mL"}, {"measurement": "Activity", "setting": "Escherichia coli [18]", "result": 5090, "unit": "mAU"}, {"measurement": "Activity (fold of control)", "setting": "Staphylococcus aureus [19]", "result": 0.33}, {"measurement": "Activity", "setting": "Escherichia coli [20]", "result": 146, "unit": "mAU"}, {"measurement": "Activity", "setting": "Escherichia coli [21]", "result": 181, "unit": "mAU"}]}]}
